Results of several laboratories.

COc1cc(Nc2nccc(-c3cnn4nc(OC)ccc34)n2)cc(C(F)(F)F)c1 — IC50 (SK-N-FI; cell growth or viability, ATP luminescence): 0.25 µM
COC(=O)N[C@H](C(=O)N1CCC[C@H]1C(=O)Nc1cccc(C#CC#Cc2cccc(NC(=O)[C@@H]3CCCN3C(=O)[C@@H](NC(=O)OC)C(C)C)c2)c1)C(C)C — EC50 (Hepatitis C virus; viral replication, inhibitor, luciferase; GETYPE4A; replicon): 0.00611 µM
Nc1nc(N)c2ncn([C@H]3O[C@H](CO)[C@@H](F)[C@@H]3F)c2n1 — EC50 (Hepatitis C virus; viral replication, inhibitor; Huh-7; replicon): > 10 µM
CC1(C)OC[C@@]2(C)[C@H]3CC[C@@H]4CN(Cc5ccco5)[C@@H](C5=CCOC5=O)C[C@H]4[C@]3(C)CC[C@H]2O1 — inhibition (unidentified human coronavirus; cytopathic effect; MRC5; 25 µM, 72 h): 17.5%
CCOC(=O)N[C@H](CC(C)C)C(=O)N1CCC[C@H]1C(=O)Nc1cccc(C#CC#Cc2cccc(NC(=O)[C@@H]3CCCN3C(=O)[C@@H](CC(C)C)NC(=O)OCC)c2)c1 — EC50 (Hepatitis C virus; viral replication, inhibitor, luciferase; GETYPE3A; replicon): > 10 µM
COC(=O)N[C@H](C(=O)N1CCC[C@H]1c1ncc(-c2ccc(-c3ccc(-c4cnc([C@@H]5CCCN5C(=O)[C@@H](NC(=O)OC)C(C)C)[nH]4)cc3)cc2)[nH]1)C(C)C — EC50 (Hepatitis C virus; viral replication, inhibitor; Huh-7, GETYPE2A; replicon): 2e-05 µM
CC#CC(=O)N1CC[C@@H](n2cc(-c3ccc(Oc4c(F)cccc4F)cc3)c3c(N)n[nH]c(=O)c32)C1 — GI50 (Z-138; cell growth or viability, ATP luminescence; 72 h): 6.96 µM
CC(=O)OC[C@@]1(C)[C@H]2CC[C@@H]3CN(Cc4ccccc4)[C@@H](C4=CCOC4=O)C[C@H]3[C@]2(C)CC[C@H]1OC(C)=O — inhibition (unidentified human coronavirus; cytopathic effect; MRC5; 25 µM, 72 h): 82.4%
CC(C)C[C@H](NC(=O)[C@H](Cc1ccccc1)NC(=O)c1cnccn1)B(O)O — IC50 (DLD-1; cell growth or viability, ATP luminescence): 0.014 µM
CC(C)CCN1C[C@H]2CC[C@@H]3[C@]4(C)COC(C)(C)O[C@@H]4CC[C@@]3(C)[C@@H]2C[C@@H]1C1=CCOC1=O — inhibition (unidentified human coronavirus; cytopathic effect; MRC5; 25 µM, 72 h): 22%
CCOC(=O)N[C@@H](CC(C)C)C(=O)N1CCC[C@H]1C(=O)Nc1ccc(C#CC#Cc2ccc(NC(=O)[C@@H]3CCCN3C(=O)[C@H](CC(C)C)NC(=O)OCC)cc2)cc1 — EC50 (Hepatitis C virus; viral replication, inhibitor, luciferase; Huh-5-2, GETYPE1B; 72 h, replicon): 3.21 µM
C=CC(=O)N1CCC[C@@H](n2nc(-c3ccc(Oc4ccccc4)cc3)c3c(N)ncnc32)C1 — GI50 (Granta-519; cell growth or viability, ATP luminescence; 72 h): 10.3 µM
C=C1CC[C@@H]2[C@](C)(CO)[C@H](O)CC[C@@]2(C)[C@@H]1C/C=C1/C(=O)OC[C@H]1O — inhibition (unidentified human coronavirus; cytopathic effect; MRC5; 25 µM, 72 h): 58.4%
